How the values were obtained:
Format in all cases: functional
NCI-H322M = assay: Anticancer activity against human NCI-H322M cells assessed as cell growth promotion at 10^-5 M after 48 hrs by SRB assay relative to control
OVCAR-8 = assay: Anticancer activity against human OVCAR8 cells assessed as cell growth promotion at 10^-5 M after 48 hrs by SRB assay relative to control
NCI-H226 = assay: Anticancer activity against human NCI-H226 cells assessed as cell growth promotion at 10^-5 M after 48 hrs by SRB assay relative to control
K562 = assay: Anticancer activity against human K562 cells assessed as cell growth promotion at 10^-5 M after 48 hrs by SRB assay relative to control
KM12 = assay: Anticancer activity against human KM12 cells assessed as cell growth promotion at 10^-5 M after 48 hrs by SRB assay relative to control
MOLT-4 = assay: Anticancer activity against human MOLT4 cells assessed as cell growth promotion at 10^-5 M after 48 hrs by SRB assay relative to control
UACC-257 = assay: Anticancer activity against human UACC257 cells assessed as cell growth promotion at 10^-5 M after 48 hrs by SRB assay relative to control
HCT-15 = assay: Anticancer activity against human HCT15 cells assessed as cell growth promotion at 10^-5 M after 48 hrs by SRB assay relative to control
NCI/ADR-RES = assay: Anticancer activity against human NCI/ADR-RES cells assessed as cell growth promotion at 10^-5 M after 48 hrs by SRB assay relative to control
OVCAR-3 = assay: Anticancer activity against human OVCAR3 cells assessed as cell growth promotion at 10^-5 M after 48 hrs by SRB assay relative to control
OVCAR-5 = assay: Anticancer activity against human OVCAR5 cells assessed as cell growth promotion at 10^-5 M after 48 hrs by SRB assay relative to control
SF-295 = assay: Anticancer activity against human SF295 cells assessed as cell growth promotion at 10^-5 M after 48 hrs by SRB assay relative to control
HOP-62 = assay: Anticancer activity against human HOP62 cells assessed as cell growth promotion at 10^-5 M after 48 hrs by SRB assay relative to control
HL-60(TB) = assay: Anticancer activity against human HL-60(TB) cells assessed as cell growth promotion at 10^-5 M after 48 hrs by SRB assay relative to control
In short: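 NCI-60 single-dose screen: compound at 10^-5 M, 48 h at 37 °C, 5% CO2; cells grown in RPMI 1640 with 5% FBS and 2 mM L-glutamine, pre-incubated 24 h before dosing. Adherent cells fixed with cold TCA; endpoint is sulforhodamine B protein staining. Percent growth of treated cells is reported relative to untreated control.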

UO-31 = assay: Anticancer activity against human UO31 cells assessed as cell growth promotion at 10^-5 M after 48 hrs by SRB assay relative to control
[1] = Anticancer activity against human […] cells assessed as cell growth promotion at 10^-5 M after 48 hrs by SRB assay relative to control
SK-MEL-5 = assay: Anticancer activity against human SK-MEL-5 cells assessed as cell growth promotion at 10^-5 M after 48 hrs by SRB assay relative to control
HCC 2998 = assay: Anticancer activity against human HCC2998 cells assessed as cell growth promotion at 10^-5 M after 48 hrs by SRB assay relative to control
MDA-MB-435 = assay: Anticancer activity against human MDA-MB-435 cells assessed as cell growth promotion at 10^-5 M after 48 hrs by SRB assay relative to control
SR = assay: Anticancer activity against human SR cells assessed as cell growth promotion at 10^-5 M after 48 hrs by SRB assay relative to control
SF-268 = assay: Anticancer activity against human SF268 cells assessed as cell growth promotion at 10^-5 M after 48 hrs by SRB assay relative to control
U-251 = assay: Anticancer activity against human U251 cells assessed as cell growth promotion at 10^-5 M after 48 hrs by SRB assay relative to control
HCT-116 = assay: Anticancer activity against human HCT116 cells assessed as cell growth promotion at 10^-5 M after 48 hrs by SRB assay relative to control
MDA-MB-468 = assay: Anticancer activity against human MDA-MB-468 cells assessed as cell growth promotion at 10^-5 M after 48 hrs by SRB assay relative to control
MCF7 = assay: Anticancer activity against human MCF7 cells assessed as cell growth promotion at 10^-5 M after 48 hrs by SRB assay relative to control
COLO 205 = assay: Anticancer activity against human COLO205 cells assessed as cell growth promotion at 10^-5 M after 48 hrs by SRB assay relative to control
CAKI-1 = assay: Anticancer activity against human Caki1 cells assessed as cell growth promotion at 10^-5 M after 48 hrs by SRB assay relative to control
786-0 = assay: Anticancer activity against human 786-0 cells assessed as cell growth promotion at 10^-5 M after 48 hrs by SRB assay relative to control
PC-3 = assay: Anticancer activity against human PC3 cells assessed as cell growth promotion at 10^-5 M after 48 hrs by SRB assay relative to control
NCI-H23 = assay: Anticancer activity against human NCI-H23 cells assessed as cell growth promotion at 10^-5 M after 48 hrs by SRB assay relative to control
Malme-3M = assay: Anticancer activity against human MALME-3M cells assessed as cell growth promotion at 10^-5 M after 48 hrs by SRB assay relative to control
SN12C = assay: Anticancer activity against human SN12C cells assessed as cell growth promotion at 10^-5 M after 48 hrs by SRB assay relative to control
UACC-62 = assay: Anticancer activity against human UACC62 cells assessed as cell growth promotion at 10^-5 M after 48 hrs by SRB assay relative to control
TK-10 = assay: Anticancer activity against human TK10 cells assessed as cell growth promotion at 10^-5 M after 48 hrs by SRB assay relative to control
IGROV-1 = assay: Anticancer activity against human IGROV1 cells assessed as cell growth promotion at 10^-5 M after 48 hrs by SRB assay relative to control
CCRF-CEM = assay: Anticancer activity against human CCRF-CEM cells assessed as cell growth promotion at 10^-5 M after 48 hrs by SRB assay relative to control
MDA-MB-231 = assay: Anticancer activity against human MDA-MB-231 cells assessed as cell growth promotion at 10^-5 M after 48 hrs by SRB assay relative to control
HT-29 = assay: Anticancer activity against human HT-29 cells assessed as cell growth promotion at 10^-5 M after 48 hrs by SRB assay relative to control
DU-145 = assay: Anticancer activity against human DU145 cells assessed as cell growth promotion at 10^-5 M after 48 hrs by SRB assay relative to control
EKVX = assay: Anticancer activity against human EKVX cells assessed as cell growth promotion at 10^-5 M after 48 hrs by SRB assay relative to control
SNB-19 = assay: Anticancer activity against human SNB19 cells assessed as cell growth promotion at 10^-5 M after 48 hrs by SRB assay relative to control
A549 = assay: Anticancer activity against human A549 cells assessed as cell growth promotion at 10^-5 M after 48 hrs by SRB assay relative to control
RXF 393 = assay: Anticancer activity against human RXF393 cells assessed as cell growth promotion at 10^-5 M after 48 hrs by SRB assay relative to control
SK-MEL-28 = assay: Anticancer activity against human SK-MEL-28 cells assessed as cell growth promotion at 10^-5 M after 48 hrs by SRB assay relative to control
M14 = assay: Anticancer activity against human M14 cells assessed as cell growth promotion at 10^-5 M after 48 hrs by SRB assay relative to control
LOX IMVI = assay: Anticancer activity against human LOXIMVI cells assessed as cell growth promotion at 10^-5 M after 48 hrs by SRB assay relative to control
SF-539 = assay: Anticancer activity against human SF539 cells assessed as cell growth promotion at 10^-5 M after 48 hrs by SRB assay relative to control
ACHN = assay: Anticancer activity against human ACHN cells assessed as cell growth promotion at 10^-5 M after 48 hrs by SRB assay relative to control

## Brc1cccc(/C=C/c2nc3ccccc3nc2SCc2nc3ccccc3[nH]2)c1
NCI-H322M
  Activity: 95.01%
OVCAR-8
  Activity: 97.32%
NCI-H226
  Activity: 96.35%
K562
  Activity: 79.2%
KM12
  Activity: 90.27%
MOLT-4
  Activity: 84.4%
UACC-257
  Activity: 93.79%
HCT-15
  Activity: 101%
NCI/ADR-RES
  Activity: 89.75%
OVCAR-3
  Activity: 92.52%
OVCAR-5
  Activity: 94.9%
SF-295
  Activity: 100%
HOP-62
  Activity: 97.73%
HL-60(TB)
  Activity: 96.53%
UO-31
  Activity: 63.7%
[1]
  Activity: 108%
SK-MEL-5
  Activity: 96.24%
HCC 2998
  Activity: 99.44%
MDA-MB-435
  Activity: 90.95%
SR
  Activity: 97.29%
SF-268
  Activity: 94.82%
U-251
  Activity: 90.27%
HCT-116
  Activity: 78.83%
MDA-MB-468
  Activity: 101%
MCF7
  Activity: 61.74%
COLO 205
  Activity: 119%
CAKI-1
  Activity: 69.32%
786-0
  Activity: 95.67%
PC-3
  Activity: 125%
NCI-H23
  Activity: 93.86%
Malme-3M
  Activity: 86.98%
SN12C
  Activity: 88.36%
UACC-62
  Activity: 79.86%
TK-10
  Activity: 103%
IGROV-1
  Activity: 101%
CCRF-CEM
  Activity: 99.77%
MDA-MB-231
  Activity: 93.29%
HT-29
  Activity: 94.19%
DU-145
  Activity: 97.76%
EKVX
  Activity: 79.01%
SNB-19
  Activity: 94.19%
A549
  Activity: 100%
RXF 393
  Activity: 105%
SK-MEL-28
  Activity: 86.57%
M14
  Activity: 102%
LOX IMVI
  Activity: 91.83%
SF-539
  Activity: 101%
ACHN
  Activity: 102%

Source: ChEMBL document CHEMBL1781959, “Synthesis and in vitro antitumor activity of substituted quinazoline and quinoxaline derivatives: search for anticancer agent” (Eur J Med Chem, 2011)
